Laboratory results taken from ChEMBL document CHEMBL3272270, “Potential antitumor agents. 23. 4'-(9-Acridinylamino)alkanesulfonanilide congeners bearing hydrophilic functionality” (J Med Chem, 1977).

Key:
L1210 [1] = test: Antileukemic activity against ip implanted mouse L1210 cells in C3H/DBA2 F1 hybrid hybrid mouse assessed as increase life span treated ip after 24 hrs after tumor inoculation and continued for 5 days; format: functional
Outline: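 10^5 L1210 cells implanted ip in 18.5-22.5-g C3H/DBA2 F1 hybrid mice. Drug given ip from 24 h after inoculation, continuing for 5 days, each dose in 0.2 mL. Dose levels spaced at 0.18 log intervals, six mice per dose, one control group per six test groups. Read-out is life extension; 50-day survivors counted as cures.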

L1210 [2] = test: Antileukemic activity against sc implanted mouse L1210 cells in C3H/DBA2 F1 hybrid hybrid mouse assessed as increase life span treated ip after 24 hrs after tumor inoculation and continued for 5 days; format: functional
Outline: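 10^5 L1210 cells implanted sc above the right axilla in 18.5-22.5-g C3H/DBA2 F1 hybrid mice. Drug given ip (0.2 mL) from 24 h for 5 days. Dilution series at 0.18 log intervals, centred on the optimum ip L1210 dose. Top dose had to show toxicity and lowest dose had to be suboptimal, otherwise the test was repeated. Read-out is life extension.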

[3] = Retardation factor, Rm of the compound by reversed phase partition chromatography; format: physicochemical
Mus musculus = test: Toxicity in sc implanted mouse L1210 cells allografted C3H/DBA2 F1 hybrid hybrid mouse assessed as optimum dose required to increase life span treated ip after 24 hrs after tumor inoculation and continued for 5 days; format: organism-based; details: in vivo
Outline: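 10^5 L1210 cells implanted sc above the right axilla in 18.5-22.5-g C3H/DBA2 F1 hybrid mice. Ip dosing (0.2 mL per dose) ran daily for 5 days from 24 h. Dilution series at 0.18 log intervals, with the median dose set at the earlier ip L1210 optimum. Six mice per dose, one control group per six test groups. Tests were repeated until the highest dose was toxic and the lowest clearly suboptimal.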

[4] = Half life in mouse L1210 cells allografted C3H/DBA2 F1 hybrid hybrid mouse

half-life [4] [min] | SMILES | ILS (L1210 [1]) [%] | ILS (L1210 [2]) [%] | Rm [3] | Activity (Mus musculus) [mg/kg]
 | COc1cc(NS(C)(=O)=O)ccc1Nc1c2ccccc2nc2c(C(N)=O)cccc12.Cl | 140 | 36 | -0.27 | 25
 | CNC(=O)Nc1ccc(Nc2c3ccccc3nc3ccccc23)cc1 | 112 | >25 | 0.25 | 60
 | COc1cc(NS(C)(=O)=O)ccc1Nc1c2ccc(I)cc2nc2c(OCC(O)CO)cccc12.Cl (configuration not stated) |  | >25 | 0.06 | 62
 | COc1ccc(Nc2c3ccccc3nc3cc(N)ccc23)cc1.Cl | 66 |  | 0.31 | 15
12 | Nc1ccc(Nc2c3ccccc3nc3ccccc23)cc1 |  |  |  | 
 | CCOC(=O)N1CCN(C(=O)Nc2ccc(Nc3c4ccccc4nc4ccccc34)cc2)CC1.Cl | 29 |  | 0.59 | 50
 | CC(=O)N(C)CCS(=O)(=O)Nc1ccc(Nc2c3ccccc3nc3ccccc23)cc1.Cl | 54 |  | 0.05 | 200
 | COc1cc(NS(C)(=O)=O)ccc1Nc1c2ccccc2nc2c(C(=O)N(C)C)cccc12.Cl | 84 | 61 | 0.09 | 15
 | CN(C)C(=O)CCS(=O)(=O)Nc1ccc(Nc2c3ccccc3nc3ccccc23)cc1.Cl | 63 |  | 0.17 | 150
 | COC(=O)NCCS(=O)(=O)Nc1ccc(Nc2c3ccccc3nc3ccccc23)cc1.Cl | 67 |  | 0.24 | > 500
 | CC(CS(=O)(=O)Nc1ccc(Nc2c3ccccc3nc3ccccc23)cc1)C(N)=O.Cl (configuration not stated) | >25 |  | -0.11 | 50
 | CS(=O)(=O)N1CCN(c2ccc(Nc3c4ccccc4nc4ccccc34)cc2)CC1.Cl | 69 |  | 0.21 | 200
 | Cl.NC(=O)N1CCN(c2ccc(Nc3c4ccccc4nc4ccccc34)cc2)CC1 | 78 |  | -0.11 | 37
 | COC(=O)CCS(=O)(=O)Nc1ccc(Nc2c3ccccc3nc3ccccc23)cc1.Cl |  | >25 | 0.57 | > 500
 | COCCS(=O)(=O)Nc1ccc(Nc2c3ccccc3nc3ccccc23)cc1.Cl | 79 | 25 | 0.21 | 280
 | CCCS(=O)(=O)Nc1ccc(Nc2c3ccccc3nc3c(C(=O)N[C@H]4[C@@H](OC)O[C@H](CO)[C@@H](O)[C@@H]4O)cccc23)c(OC)c1.Cl | 180 | 51 | -0.1 | 400
 | CC(=O)NCCCS(=O)(=O)Nc1ccc(Nc2c3ccccc3nc3ccccc23)cc1.Cl | 26 |  | -0.01 | > 500
 | Br.CN1CCN(c2ccc(Nc3c4ccccc4nc4ccccc34)cc2)CC1 | >25 |  | -0.68 | 50
 | COC(=O)NNC(=O)Nc1ccc(Nc2c3ccccc3nc3ccccc23)cc1.Cl | 67 |  | -0.04 | > 500
 | CC(=O)NCCS(=O)(=O)Nc1ccc(Nc2c3ccccc3nc3ccccc23)cc1.Cl | 94 | >25 | -0.06 | 50
 | Cl.O=C(O)CCS(=O)(=O)Nc1ccc(Nc2c3ccccc3nc3ccccc23)cc1 | >25 |  | 0.1 | 350
 | O=[N+]([O-])c1ccc2c(Nc3ccc(N4CCNCC4)cc3)c3ccccc3nc2c1 | >25 |  | -0.81 | 15
 | Br.CN1CCN(c2ccc(Nc3c4ccccc4nc4cc([N+](=O)[O-])ccc34)cc2)CC1 | >25 |  | -0.78 | 60
 | CC(=O)N1CCN(c2ccc(Nc3c4ccccc4nc4ccccc34)cc2)CC1.Cl | 81 |  | 0.23 | 75

half-life [4] [min] | SMILES | ILS (L1210 [1]) [%] | ILS (L1210 [2]) [%] | Rm [3] | Activity (Mus musculus) [mg/kg]
 | COc1cc(NS(C)(=O)=O)ccc1Nc1c2ccccc2nc2c(C(=O)NCC(O)CO)cccc12.Cl (configuration not stated) | 72 |  | -0.36 | 92
 | COc1cc(NS(C)(=O)=O)ccc1Nc1c2ccccc2nc2c(C(=O)N[C@H]3[C@@H](OC)O[C@H](CO)[C@@H](O)[C@@H]3O)cccc12.Cl | 100 | 49 | -0.57 | 180
 | Cl.NC(=O)CCS(=O)(=O)Nc1ccc(Nc2c3ccccc3nc3ccccc23)cc1 | 67 |  | -0.34 | > 500
 | Cl.O=C(Nc1ccc(Nc2c3ccccc3nc3ccccc23)cc1)OCC(O)CO (configuration not stated) | 63 | >25 | -0.06 | 25
 | CNC(=O)Nc1ccc(Nc2c3ccccc3nc3ccccc23)c(OC)c1.Cl | 72 |  | 0.51 | 50
 | Cc1cc(NS(C)(=O)=O)ccc1Nc1c2ccccc2nc2c(OCC(O)CO)cccc12.Cl (configuration not stated) | 110 | 41 | -0.03 | 100
 | COc1cc(NS(C)(=O)=O)ccc1Nc1c2ccccc2nc2c(OCC(O)CO)cccc12.Cl (configuration not stated) | 123 | 43 | -0.09 | 17
 | Cl.NC(=O)NCCS(=O)(=O)Nc1ccc(Nc2c3ccccc3nc3ccccc23)cc1 | 53 | >25 | -0.21 | 200
 | Br.CS(=O)(=O)N(CC(O)CO)c1ccc(Nc2c3ccccc3nc3ccccc23)cc1 (configuration not stated) | >25 |  | -0.03 | 65
 | Br.c1ccc2c(Nc3ccc(N4CCNCC4)cc3)c3ccccc3nc2c1 | >25 |  | -0.8 | 15
 | Br.COc1cc(NS(C)(=O)=O)ccc1Nc1c2ccccc2nc2cc(CCC(N)=O)ccc12 | 58 |  | -0.25 | 125
 | Cl.O=C1CNC(=O)N1CCS(=O)(=O)Nc1ccc(Nc2c3ccccc3nc3ccccc23)cc1 | 51 | >25 | -0.19 | 160
 | Cl.O=C1CCS(=O)(=O)N1c1ccc(Nc2c3ccccc3nc3ccccc23)cc1 | 33 |  | 0.13 | 200
 | CS(=O)(=O)Nc1ccc(Nc2c3ccccc3nc3ccccc23)cc1 | 107 | 28 | 0 | 45
 | CS(=O)(=O)NCCS(=O)(=O)Nc1ccc(Nc2c3ccccc3nc3ccccc23)cc1.Cl | 33 |  | -0.14 | 110
 | COc1cc(NS(C)(=O)=O)ccc1Nc1c2ccccc2nc2c(C(=O)NCC(N)=O)cccc12.Cl | 105 | 41 | -0.54 | 62
 | CNC(=O)c1cccc2c(Nc3ccc(NS(C)(=O)=O)cc3OC)c3ccccc3nc12.Cl | 166 | 59 | 0.06 | 8.3
 | COc1cc(NS(C)(=O)=O)ccc1Nc1c2ccccc2nc2c(OCCO)cccc12.Cl | 112 | 28 | 0.09 | 5
 | Br.COc1cc(NS(C)(=O)=O)ccc1Nc1c2ccccc2nc2c(CCC(N)=O)cccc12 | 94 | 30 | -0.17 | 15
 | COc1cc(NS(C)(=O)=O)ccc1Nc1c2ccccc2nc2c(C(=O)N[C@H]3[C@@H](OC)O[C@H](COC(C)=O)[C@@H](OC(C)=O)[C@@H]3OC(C)=O)cccc12.Cl | >25 |  | 0.62 | > 400
 | CCOC(=O)NNc1ccc(Nc2c3ccccc3nc3ccccc23)cc1.Cl | 67 |  | 0.41 | 25
 | COc1ccc(Nc2c3ccccc3nc3cc([N+](=O)[O-])ccc23)cc1.Cl | 33 |  | 0.49 | 90
 | COc1cc(NS(C)(=O)=O)ccc1Nc1c2ccccc2nc2ccccc12 [AMSACRINE] | 114 | 27 | 0.18 | 6.7
